Screening results as filed in PubChem.
Sampled rows, rich in hits. Any-hit rate of the full collection: about 2.6%.
VLA-4 inh – inhibition in a human VLA-4 binding assay | VLA-4 expressing cells, ligand binding flow cytometry | actives 0.2% (n = 330,000) | inhibition, % (about 7 µM as worked out from the volumes in the protocol) | P13612; in the data active = inhibition above about 50%
Rce1 inh – inhibitors of yeast Ras-converting enzyme; actives 0.27% (n = 290,000); calls only; AID 2563; yeast membranes, quenched prenylated peptide cleavage fluorescence; Q03530;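 active = fall in fluorescence gain of 50% or more versus controls, with final raw signal at or below 3038400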;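 also: plate controls were neutral control wells for no effect and wells lacking membranes for full effect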
Target sequence (Q03530 whole entry, looked up): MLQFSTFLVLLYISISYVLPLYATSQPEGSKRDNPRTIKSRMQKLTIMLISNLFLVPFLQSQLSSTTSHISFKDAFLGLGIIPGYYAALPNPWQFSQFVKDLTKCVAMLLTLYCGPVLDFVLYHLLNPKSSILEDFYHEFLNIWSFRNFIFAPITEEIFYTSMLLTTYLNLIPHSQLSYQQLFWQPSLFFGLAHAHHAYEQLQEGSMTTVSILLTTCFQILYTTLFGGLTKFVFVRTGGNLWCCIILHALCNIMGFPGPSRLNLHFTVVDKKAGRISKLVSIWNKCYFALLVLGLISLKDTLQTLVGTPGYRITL
TAAR1 antagonist – human TAAR1 antagonism; CHO RD-HGA16 TAAR1, Fluo-8 calcium fluorescence, antagonist; inhibition, % at 3 µM; actives 1.5% (n = 360,000); AID 624466;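 active = inhibition above a per-plate cutoff, the mean inhibition of test compounds on that plate plus 3 SD, cut at about 49% in these data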;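 also: 0% = DMSO plus EC80 beta-PEA response and 100% = DMSO alone without agonist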
Target sequence (Q96RJ0 whole entry, looked up): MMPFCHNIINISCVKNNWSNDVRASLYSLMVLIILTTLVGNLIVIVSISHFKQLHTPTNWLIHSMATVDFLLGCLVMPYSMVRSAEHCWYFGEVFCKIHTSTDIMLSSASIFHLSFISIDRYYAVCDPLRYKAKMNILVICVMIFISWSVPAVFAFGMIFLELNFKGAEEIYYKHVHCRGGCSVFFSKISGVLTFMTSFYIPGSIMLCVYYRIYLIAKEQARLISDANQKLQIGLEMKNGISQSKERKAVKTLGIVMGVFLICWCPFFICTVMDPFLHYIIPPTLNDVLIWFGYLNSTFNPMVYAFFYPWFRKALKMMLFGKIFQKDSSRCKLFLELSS
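System: CHO RD-HGA16 cells bearing hTAAR1. Reagent: EC80 β-phenethylamine stimulus. Schedule: seeding 17-24 h prior, 75-min 37 °C, 30-min RT dye loading. Signal: Fluo-8 intracellular calcium dye fluorescence, real-time kinetic reads. Read-out: % inhibition from peak post-agonist over basal fluorescence ratio. Benchmarks: vehicle wells and EC80 agonist wells. Replicates: n of 1.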
Platelet DG rel – platelet dense granule release activity; inhibition, %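 (compounds screened at 7.5 µM in platelet-rich plasma)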; human platelet-rich plasma, SFLLRN dense granule ATP release, luminescence; AID 1663; actives 0.22% (n = 300,000);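 active = mean replicate score, as percent of positive control, at or above 50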
TAAR1 agonist – agonists of human TAAR1 | CHO RD-HGA16 TAAR1, Fluo-8 calcium fluorescence; vehicle wells 0%, saturating PEA agonist 100% | actives 0.99% (n = 360,000) | Q96RJ0 | activation, % at 3 µM;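 active = activation above the mean activation of all test compounds in the run plus 3 SD, cut at about 38% in these data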
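Assay system – CHO-derived RD-HGA16 cells with stable Gα16 and human TAAR1 · Compound dosing – one-point dosing at 3 µM (nominal) · Incubation – 17-24 h seeding, 75 min 37 °C dye, 30 min RT · Measured by – kinetic Fluo-8 calcium fluorescence · Control set – DMSO vehicle as 0%, PEA at EC100 as 100% · Repeats – single well for each compound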
TAAR1 nonsel count – nonselective antagonist in TAAR1 antagonist counter-screen; shares compounds with TAAR1 antagonist; counterscreen cell line, calcium fluorescence, antagonist mode; inhibition, % at 3 µM; actives 77% (n = 2,400); in the data active = inhibition above about 22%;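 also: CHO-Ga16 host cells stimulated with ATP at an EC80 level; 0% = agonist EC80 plus vehicle and 100% = vehicle without agonist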
TAAR1 antag conf – confirmation of human TAAR1 antagonists. inhibition, % at 3 µM. shares compounds with TAAR1 antagonist. TAAR1-expressing cells, fluorescence antagonist read-out. actives 40% (n = 2,400). AID 651785; in the data active = inhibition above about 49%;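 also: CHO-Ga16 host cells challenged with agonist PEA near its EC80; 0% = agonist at EC80 plus vehicle and 100% = vehicle with no agonist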
Ga16 nonsel ag – counter-screen for TAAR1 antagonists: nonselective Ga16 agonists; shares compounds with TAAR1 antagonist; Ga16-expressing cells, calcium fluorescence, agonist counterscreen; activation, % at 3 µM; actives 18% (n = 2,400); AID 651953; in the data active = activation above about 12%;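 also: 0% = vehicle wells and 100% = saturating stimulus response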
TAAR1 ag count – activates human TAAR1 in antagonist counter-screen. shares compounds with TAAR1 antagonist. hTAAR1 cell line, fluorescence activation, agonist mode. activation, % at 3 µM. actives 2% (n = 2,400). AID 651955; in the data active = activation above about 37%;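 also: CHO cells stably expressing TAAR1 with calcium dye readout; 0% = DMSO vehicle and 100% = full agonist response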
The depositor's hits bear a star; i = inactive; nt = no result given.

SMILES	VLA-4 inh	Rce1 inh	TAAR1 antagonist	Platelet DG rel	TAAR1 agonist	TAAR1 nonsel count	TAAR1 antag conf	Ga16 nonsel ag	TAAR1 ag count
Cc1ccc2nc(-c3ccccc3)cc(C(=O)N3CCN(c4ccccc4O)CC3)c2c1	4	i	66*	4	12	33*	51*	8	8
CCOc1ccc(S(=O)(=O)NCCC(=O)OCC(=O)NC(=O)c2cccn2C)cc1	-4	nt	-20	nt	3	nt	nt	nt	nt
OCCNc1nc(Nc2ccccc2Oc2ccccc2)nc(N2CCCC2)n1	1	i	0	-2	16	nt	nt	nt	nt
CCCCNc1c(-c2ccc(OC)c(SC(C)CC)c2)nc2ccc(C)cn12 (stereo not drawn)	-25	nt	91*	nt	19	46*	58*	8	9
CCC1Nc2ccccc2-c2nnc(SC)nc2O1 (stereo not drawn)	-2	i	8	25	1	nt	nt	nt	nt
CCOc1ccc(S(=O)(=O)N(CC(=O)NCc2cccnc2)c2ccc(F)cc2)cc1	-4	i	65*	10	20	29*	49*	13*	16
O=C(CSc1nnc(COc2ccccc2)o1)N1CCCCC1	11	i	-12	4	3	nt	nt	nt	nt
CN(C)C(CNC(=O)C1CC(=O)N(c2cccc(C(F)(F)F)c2)C1)c1ccccc1 (stereo not drawn)	nt	nt	-3	nt	2	nt	nt	nt	nt
CCCCC1CCC(C(=O)N(C)CC(=O)Nc2cccc(OC)c2)CC1 (stereo not drawn)	-2	nt	-20	nt	-3	nt	nt	nt	nt
CC(C(=O)N1CCN=C1c1ccccc1)N1C(=O)c2ccccc2C1=O (stereo not drawn)	4	i	1	5	7	nt	nt	nt	nt
Cc1cc(NC(=O)c2ccc3c(c2)OCCO3)ccc1NC(=O)c1cc2ccccc2o1	4	i	85*	-2	23	38*	73*	9	24
COC(=O)[C@]12CCCCC=C1N(Cc1ccc3c(c1)OCO3)C(=O)[C@H](CC(=O)N1CCSCC1)C2	nt	nt	67*	nt	12	26*	48	9	14
COc1ccc(-c2csc(NC(=O)C3COc4ccccc4O3)n2)cc1OC (stereo not drawn)	-10	i	62*	1	5	29*	40	7	5
COc1ccc2c(c1)[nH]c1c(N3CCN(Cc4ccc5c(c4)OCO5)CC3)ncnc12	0	i	30	-1	12	nt	nt	nt	nt
C[C@H](NC(=O)c1nc[nH]c1C(=O)NCc1ccc(CNC(=O)OC(C)(C)C)cc1)c1ccccc1	8	nt	68*	nt	36	38*	42	10	17
N#Cc1ccccc1NC(=O)CC1CCCCC1	15	i	-3	1	5	nt	nt	nt	nt
O=S1(=O)C[C@H](N2CCOCC2)[C@@H](COCc2ccccc2)N1	nt	nt	-6	nt	1	nt	nt	nt	nt
O=C(NCCN1CCN(c2cccc(Cl)c2)CC1)Nc1ccccc1	-12	i	17	-3	16	nt	nt	nt	nt
CN(C1CCCCC1)S(=O)(=O)c1ccc(NC(=O)CCC(=O)O)cc1	13	i	0	6	1	nt	nt	nt	nt
CN(C1(C)CCS(=O)(=O)C1)S(=O)(=O)c1cccc([N+](=O)[O-])c1 (stereo not drawn)	-22	i	-3	-10	0	nt	nt	nt	nt
COc1ccccc1CN(C)C(=O)c1cc(-c2cc(OC)c(OC)c(OC)c2)nc2ccccc12	-1	i	61*	3	8	35*	54*	5	4
COc1ccc(NC(=O)CN(C)C(=O)CCc2nc3cc(S(=O)(=O)N4CCOCC4)ccc3n2C)cc1	4	i	-11	nt	1	nt	nt	nt	nt
CCCCn1nc(NC(=O)CC)c2cc3cc(OC)ccc3nc21	27	i	35	-22	12	nt	nt	nt	nt
Cc1ccccc1NC(=O)CCN1CCc2ccccc2C1	12	i	104*	6	3	-6	0	5	9
C/C(=N\NC(=O)c1ccc(Cl)cc1)c1ccc2[nH]ccc2c1	10	i	-4	-3	2	nt	nt	nt	nt
SMILES	VLA-4 inh	Rce1 inh	TAAR1 antagonist	Platelet DG rel	TAAR1 agonist	TAAR1 nonsel count	TAAR1 antag conf	Ga16 nonsel ag	TAAR1 ag count
O=C(Nc1ccc(Oc2ccc(NC(=O)c3ccco3)c(NC(=O)c3ccco3)c2)cc1)c1ccco1	9	i	62*	-2	11	29*	56*	5	5
CC(=O)c1cccc(NC(=O)CSc2ccc(-c3ccc4c(c3)OCO4)nn2)c1	-1	i	54*	5	5	27*	35	8	6
O=C(NC(=S)NNC(=O)c1ccc(Cl)cc1Cl)c1cccnc1	7	i	-9	-1	2	nt	nt	nt	nt
COCCNC(=O)C1(C)CCN(C(=O)c2ccc3sccc3c2)C1 (stereo not drawn)	nt	nt	-17	nt	1	nt	nt	nt	nt
CC1(C)N=C(SCC(=O)Nc2ccccc2)C(c2ccc(Cl)cc2)=N1	-3	i	54*	-2	8	20	22	7	2
COc1ccc(Nc2nc(-c3cccs3)nc3ccccc23)cc1S(=O)(=O)N1CCOCC1	-4	i	71*	-4	15	30*	49*	10	7
C(=N/Nc1nc(-c2ccccc2)cc(-c2ccccc2)n1)/c1cccnc1	21	i	65*	17	11	31*	53*	4	3
N#Cc1ccc(-c2c(-c3ccccc3)ncc3cc(F)ccc23)cc1	-9	nt	59*	nt	1	18	44	1	3
CC1NC(=O)COC1c1ccccc1 (stereo not drawn)	nt	nt	-6	nt	1	nt	nt	nt	nt
CCCCCCCCn1c(=O)c(C(=O)OCC)c(O)c2ccccc21	0	i	2	0	-4	nt	nt	nt	nt
COc1ccc(C=CC(=O)c2c(OC)cc(OC)c(OC)c2O)cc1	nt	nt	31	nt	6	nt	nt	nt	nt
Cc1ccc(Cl)cc1NC(=S)N1CCCCCC1	-2	i	nt	nt	nt	nt	nt	nt	nt
COc1ccc(S(=O)(=O)N2CCCCC2c2cc(C(=O)NCc3ccccc3)no2)cc1 (stereo not drawn)	nt	nt	2	nt	1	nt	nt	nt	nt
Cc1cc2nc(C(C)(C)C)c(Cc3ccccc3)n2c(C)c1Br	nt	nt	-37	nt	0	nt	nt	nt	nt
Cc1ccn2c(CNCCn3cccn3)c(C(=O)N3CCCCCC3)nc2c1	-3	i	2	-5	28	nt	nt	nt	nt
COc1ccc(C(=O)NC(=S)NNC(=O)c2cnccn2)cc1	-3	i	3	17	0	nt	nt	nt	nt
